Assays:
[1] = tested on: PC-3; assay: Cytotoxicity against human PC3 cells after 48 hrs by SRB assay; assay type: functional, cell-based; conditions: PC-3, 48 h
Method in brief: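 Second-stage NCI-60 panel run by the NCI Developmental Therapeutics Program, covering nine tumour subpanels. Five concentrations were tested: 0.01, 0.1, 1, 10 and 100 μM. Percentage growth at each level was plotted against log10 drug concentration. GI50, TGI and LC50 were read from these dose-response curves. Subpanel MID values were divided into the full-panel MID to give selectivity ratios.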

[2] = tested on: DU-145; assay: Cytotoxicity against human DU145 cells after 72 hrs by MTT assay; assay type: functional, cell-based; conditions: DU-145, 72 h
Method in brief: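 DU-145 cells grown in RPMI-1640 with 5% heat-inactivated fetal calf serum at 37 °C, 5% CO2. About 2×10^3 cells per well were seeded and incubated for 24 h. Compounds were dissolved in DMSO freshly and diluted into medium (vehicle 0.1% DMSO), then cells were exposed for 72 h. MTT was added for 3 h at 37 °C and absorbance read at 570 nm.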

[3] = Cytotoxicity against human WPMY-1cells assessed as survival rate after 72 hrs by MTT assay; assay type: cell-based; conditions: wpmy-1, 72 h
Method in brief: (§1)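 About 2×10^3 cells/well preincubated 24 h at 37 °C, 5% CO2. Compound freshly dissolved in DMSO, diluted into complete medium and added at various concentrations (vehicle 0.1% DMSO) for 72 h. MTT added for 3 h at 37 °C, absorbance read at 570 nm, survival rate derived.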

[4] = Cytotoxicity against human RWPE1 cells assessed as survival rate after 72 hrs by MTT assay; assay type: cell-based, RWPE-1; conditions: rwpe-1, 72 h; method in brief: as §1
[5] = Cytotoxicity against human SV-HUC1 cells assessed as survival rate after 72 hrs by MTT assay; assay type: cell-based; conditions: sv-huc1, 72 h
Method in brief: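 SV-HUC-1 cells grown in Ham's F-12K with 5% heat-inactivated fetal calf serum, 37 °C, 5% CO2. About 2×10^3 cells/well plated for 24 h, then a range of compound concentrations (DMSO stock diluted into medium; vehicle 0.1% DMSO) for 72 h. MTT added for 3 h at 37 °C; absorbance 570 nm.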

Compound	IC50 [1] [µM]	IC50 [2] [µM]	Activity [3]	Activity [4]	Activity [5]
CC(C)(C)c1ccc(Sc2cc3c(c4nsnc24)C(=O)c2ccccc2C3=O)cc1	> 15	8.38	–	–	–
O=C1c2ccccc2C(=O)c2c1cc(Sc1ccc(F)cc1)c1nsnc21	6.7	11.1	–	–	–
O=C1c2ccccc2C(=O)c2c1cc(SCCc1ccccc1)c1nsnc21	> 15	9.65	–	–	–
CCc1ccccc1Sc1cc2c(c3nsnc13)C(=O)c1ccccc1C2=O	> 15	> 15	–	–	–
O=C1c2ccccc2C(=O)c2c1cc(Sc1cccc(F)c1)c1nsnc21	8.82	12.7	–	–	–
Cc1ccc(C)c(Sc2cc3c(c4nsnc24)C(=O)c2ccccc2C3=O)c1	7.44	12	–	–	–
CCc1ccc(Sc2cc3c(c4nsnc24)C(=O)c2ccccc2C3=O)cc1	7.5	2.52	–	–	–
O=C1c2ccccc2C(=O)c2c1cc(Sc1cc(Cl)c(Cl)cc1Cl)c1nsnc21	> 15	> 15	–	–	–
Cc1ccc(Sc2cc3c(c4nsnc24)C(=O)c2ccccc2C3=O)cc1C	> 15	14.1	–	–	–
Cc1cccc(Sc2cc3c(c4nsnc24)C(=O)c2ccccc2C3=O)c1	> 15	> 15	–	–	–
O=C1c2ccccc2C(=O)c2c1cc(SCc1ccccc1Cl)c1nsnc21	5.48	6.38	–	–	–
CC(C)c1ccccc1Sc1cc2c(c3nsnc13)C(=O)c1ccccc1C2=O	> 15	14.6	–	–	–
Cc1ccc(Sc2cc3c(c4nsnc24)C(=O)c2ccccc2C3=O)cc1	> 15	> 15	–	–	–
CC(C)c1ccc(Sc2cc3c(c4nsnc24)C(=O)c2ccccc2C3=O)cc1	> 15	13.8	–	–	–
O=C1c2ccccc2C(=O)c2c1cc(Sc1cccc(Br)c1)c1nsnc21	12.4	10.7	–	–	–
CC(C)(C)c1ccc(CSc2cc3c(c4nsnc24)C(=O)c2ccccc2C3=O)cc1	9.5	3.66	–	–	–
O=C1c2ccccc2C(=O)c2c1cc(Sc1ccccc1Cl)c1nsnc21	> 15	> 15	–	–	–
COc1cccc2c1C(=O)c1c(O)c3c(c(O)c1C2=O)C[C@@](O)(C(=O)CO)C[C@@H]3O[C@H]1C[C@H](N)[C@H](O)[C@H](C)O1 [DOXORUBICIN]	–	–	Toxic	Toxic	Toxic
COc1ccccc1Sc1cc2c(c3nsnc13)C(=O)c1ccccc1C2=O	> 15	12.9	–	–	–
O=C1c2ccccc2C(=O)c2c1cc(Sc1ccccc1F)c1nsnc21	> 15	7.64	–	–	–
CCCSc1cc2c(c3nsnc13)C(=O)c1ccccc1C2=O	5.39	2.55	–	–	–
O=C1c2ccccc2C(=O)c2c1cc(Sc1ccc(Br)cc1)c1nsnc21	> 15	13.3	–	–	–
